Results: ChEMBL document CHEMBL1151806, “Indolizidine, antiinfective and antiparasitic compounds from Prosopis glandulosa var. glandulosa” (J Nat Prod, 2009)
Values after ≈ are worked out from the molar mass of the structure shown. Active and inactive are the calls of the source. No cut-off for these calls is given here.

Tests used:
Staphylococcus aureus [1] = experiment: Antimicrobial activity against methicillin-resistant Staphylococcus aureus ATCC 43300 by NCCLS method; assay type: functional, organism-based
Method in brief: (§1)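 Samples serially diluted in 20% DMSO/saline, tested in duplicate. Inocula set by OD630: C. albicans RPMI pH 4.5, 1·10^4 CFU/mL; C. neoformans Sabouraud dextrose, 1·10^5; MRSA cation-adjusted Mueller-Hinton pH 7.3, 5·10^5; M. intracellulare 7H9/OADC + 5% Alamar Blue pH 7.3, 2·10^6; A. fumigatus RPMI pH 7.3 + 5% Alamar Blue, 3·10^4.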

[2] = tested on: Mycobacterium intracellulare; experiment: Antimicrobial activity against Mycobacterium intracellular ATCC 23068 by alamar blue assay; assay type: functional, organism-based
Method in brief: as §1, with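 “3·10^4. Read at 630 nm or 544ex/590em before and after incubation.” for “3·10^4.”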

LLC-PK1 = experiment: Cytotoxicity against pig LLC-PK1 cells after 48 hrs by neutral red assay; assay type: cell-based, Sus scrofa; settings: Sus scrofa, LLC-PK1, 48 h; read-out: IC50
Method in brief: (§2)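 Cells seeded at 25,000/well, incubated 24 h, then exposed to samples for 48 h. Viable cells measured by Neutral Red uptake. IC50 from logarithmic plots of growth inhibition vs concentration. Doxorubicin positive control, DMSO vehicle control.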

BT-549 = experiment: Cytotoxicity against human BT549 cells after 48 hrs by neutral red assay; assay type: functional, cell-based; settings: BT-549, 48 h; method in brief: as §2
Vero [3] = experiment: Cytotoxicity against african green monkey Vero cells after 48 hrs by neutral red assay; assay type: cell-based, Chlorocebus sabaeus; method in brief: as §2
SK-OV-3 = experiment: Cytotoxicity against human SKOV3 cells after 48 hrs by neutral red assay; assay type: functional, cell-based; settings: SK-OV-3, 48 h; method in brief: as §2
KB = experiment: Cytotoxicity against human KB cells after 48 hrs by neutral red assay; assay type: functional, cell-based; method in brief: as §2
SK-MEL = experiment: Cytotoxicity against human SK-MEL cells after 48 hrs by neutral red assay; assay type: functional, cell-based; method in brief: as §2
Leishmania donovani = experiment: Antileishmanial activity against Leishmania donovani promastigotes after 48 hrs by alamar blue assay; assay type: functional, organism-based
[4] = Selectivity index, IC50 for african green monkey (Cercopithecus aethiops) Vero cells to IC50 for chloroquine-sensitive Plasmodium falciparum D6; assay type: functional
Method in brief: (§3)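 Selectivity index = IC50 against VERO cells divided by IC50 against P. falciparum (D6 or W2, respectively), each from the corresponding in-house assay.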

[5] = Selectivity index, IC50 for african green monkey (Cercopithecus aethiops) Vero cells to IC50 for […]; assay type: functional; method in brief: as §3
Vero [6] = experiment: Cytotoxicity against african green monkey Vero cells; assay type: cell-based; settings: Chlorocebus sabaeus; method in brief: as §2
Plasmodium falciparum [7] = experiment: Antimalarial activity after 72 hrs against chloroquine-resistant Plasmodium falciparum W2 by pLDH activity; assay type: functional, organism-based; settings: W2, 72 h
Method in brief: (§4)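 P. falciparum-infected red cells (2% parasitemia, 2% hematocrit) in RPMI-1640 with 10% human serum and 60 μg/mL amikacin, exposed to serial sample concentrations. Gassed with 90% N2/5% O2/5% CO2, incubated 37 °C for 72 h. Parasite LDH activity read colorimetrically with Malstat reagent.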

Aspergillus fumigatus [8] = experiment: Antimicrobial activity against Aspergillus fumigatus ATCC 90906 by alamar blue assay; assay type: functional, organism-based; method in brief: as §1
Candida albicans [9] = experiment: Antimicrobial activity against Candida albicans ATCC 90028 by NCCLS method; assay type: functional, organism-based; method in brief: as §1
Cryptococcus neoformans [10] = experiment: Antimicrobial activity against Cryptococcus neoformans ATCC 90113 by NCCLS method; assay type: functional, organism-based; method in brief: as §1
Plasmodium falciparum [11] = experiment: Antimalarial activity after 72 hrs against […] Plasmodium falciparum D6 by pLDH activity; assay type: functional, organism-based; settings: D6, 72 h; method in brief: as §4
Aspergillus fumigatus [12] = experiment: Antimicrobial activity against Aspergillus fumigatus ATCC 90906 by alamar blue assay in presence of 5% human serum; assay type: functional, organism-based
Candida albicans [13] = experiment: Antimicrobial activity against Candida albicans ATCC 90028 by NCCLS method in presence of 5% human serum; assay type: functional, organism-based
[14] = tested on: Mycobacterium intracellulare; experiment: Antimicrobial activity against Mycobacterium intracellular ATCC 23068 by alamar blue assay in presence of 5% human serum; assay type: functional, organism-based
Staphylococcus aureus [15] = experiment: Antimicrobial activity against methicillin-resistant Staphylococcus aureus ATCC 43300 by NCCLS method in presence of 5% human serum; assay type: functional, organism-based
Cryptococcus neoformans [16] = experiment: Antimicrobial activity against Cryptococcus neoformans ATCC 90113 by NCCLS method in presence of 5% human serum; assay type: functional, organism-based
Vero [17] = experiment: Cytotoxicity against african green monkey Vero cells at 4760 ng/mL; assay type: cell-based, Chlorocebus sabaeus
[18] = Chlorocebus sabaeus, Vero, 48 h, read-out: IC50
[19] = Aspergillus fumigatus, ATCC 90906
[20] = Aspergillus fumigatus, ATCC 90906, read-out: IC50
[21] = Candida albicans, ATCC 90028, read-out: IC50

## O=C(O)c1cn(C2CC2)c2cc(N3CCNCC3)c(F)cc2c1=O [CIPROFLOXACIN]
Staphylococcus aureus [1]
  MBC: inactive
  MIC: 0.3 mg/L (≈ 0.905 µM)
[2]
  MBC: inactive
  MIC: 0.63 mg/L (≈ 1.9 µM)

## COc1cccc2c1C(=O)c1c(O)c3c(c(O)c1C2=O)C[C@@](O)(C(=O)CO)C[C@@H]3O[C@H]1C[C@H](N)[C@H](O)[C@H](C)O1 [DOXORUBICIN]
LLC-PK1
  IC50: < 0.55 mg/L
BT-549
  IC50: < 0.55 mg/L
Vero [3]; [18]
  IC50: 3.2 mg/L (≈ 5.89 µM)
SK-OV-3
  IC50: < 0.55 mg/L
KB
  IC50: < 0.55 mg/L
SK-MEL
  IC50: < 0.55 mg/L

## C[C@@H]1N[C@H](CCCCCCCCCCc2cc(CCCCCCCCCC[C@H]3CC[C@@H](O)[C@@H](C)N3)c[n+]3c2CCC3)CC[C@H]1O [ISOPROSOPILOSIDINE]
LLC-PK1
  IC50: 21.3 mg/L
Staphylococcus aureus [1]
  IC50: 0.6 mg/L
  MBC: 20 mg/L
Leishmania donovani
  IC90: 2.5 mg/L
BT-549
  IC50: 6.75 mg/L
[4]
  Ratio IC50: >567
[5]
  Ratio IC50: >198
Vero [6]
  IC50: > 23.8 mg/L
Vero [3]; vero
  IC50: Not Active
Plasmodium falciparum [7]
  IC50: 0.12 mg/L
[2]
  IC50: 1.5 mg/L
  MBC: inactive
  MIC: 2.5 mg/L
Aspergillus fumigatus [8]; [19]
  MFC: 10 mg/L
  MIC: 10 mg/L
Aspergillus fumigatus [8]; [20]
  IC50: 6.5 mg/L
Candida albicans [9]
  IC50: Not Active
  MFC: inactive
  MIC: inactive
SK-OV-3
  IC50: 4.5 mg/L
KB
  IC50: 7 mg/L
SK-MEL
  IC50: 3.3 mg/L
Cryptococcus neoformans [10]
  IC50: 0.55 mg/L
  MFC: 1.25 mg/L
  MIC: 1.25 mg/L

## C[C@H]1N[C@@H](CCCCCCCCCCC2=C[C@@H](CCCCCCCCCC[C@@H]3CC[C@H](O)[C@@H](C)N3)[C@@H]3CCCN3C2)CC[C@H]1O [ISOPROSOPILOSINE]
Staphylococcus aureus [1]
  IC50: 1 mg/L (≈ 1.59 µM)
  MIC: 2.5 mg/L (≈ 3.97 µM)
Leishmania donovani
  IC50: 0.26 mg/L (≈ 0.413 µM)
BT-549
  IC50: 2.5 mg/L (≈ 3.97 µM)
[4]
  Ratio IC50: 22
[5]
  Ratio IC50: 12
Vero [6]
  IC50: 1.8 mg/L (≈ 2.86 µM)
Vero [3]; [18]
  IC50: 1.8 mg/L (≈ 2.86 µM)
Plasmodium falciparum [7]
  IC50: 0.15 mg/L (≈ 0.238 µM)
[2]
  IC50: 1.5 mg/L (≈ 2.38 µM)
Aspergillus fumigatus [8]; [19]
  MFC: 2.5 mg/L (≈ 3.97 µM)
  MIC: 0.16 mg/L (≈ 0.254 µM)
Aspergillus fumigatus [8]; [20]
  IC50: 0.1 mg/L (≈ 0.159 µM)
Candida albicans [9]
  IC50: Not Active
SK-OV-3
  IC50: < 1.1 mg/L
KB
  IC50: 2.2 mg/L (≈ 3.49 µM)
SK-MEL
  IC50: < 1.1 mg/L
Plasmodium falciparum [11]
  IC50: 0.083 mg/L (≈ 0.132 µM)
Cryptococcus neoformans [10]
  IC50: 0.4 mg/L (≈ 0.635 µM)
  MFC: 0.63 mg/L (≈ 1 µM)
  MIC: 0.63 mg/L (≈ 1 µM)

## C[C@H]1N[C@@H](CCCCCCCCCCC2=C[C@@H](CCCCCCCCCC[C@H]3CC[C@@H](O)[C@@H](C)N3)[C@@H]3CCCN3C2)CC[C@H]1O [JULIPROSOPINE]
Staphylococcus aureus [1]
  IC50: 3.5 mg/L (≈ 5.56 µM)
  MBC: inactive
Leishmania donovani
  IC50: 0.75 mg/L (≈ 1.19 µM)
Aspergillus fumigatus [12]
  Activity: Active
Candida albicans [13]
  Activity: Active
[4]
  Ratio IC50: 23
[14]
  Activity: Active
[5]
  Ratio IC50: 13
Staphylococcus aureus [15]
  Activity: Active
Vero [6]
  IC50: 5 mg/L (≈ 7.94 µM)
Vero [3]; [18]
  IC50: 5 mg/L (≈ 7.94 µM)
Plasmodium falciparum [7]
  IC50: 0.38 mg/L (≈ 0.603 µM)
[2]
  IC50: 6 mg/L (≈ 9.52 µM)
Aspergillus fumigatus [8]; [19]
  MFC: 1.25 mg/L (≈ 1.98 µM)
  MIC: 1.25 mg/L (≈ 1.98 µM)
Aspergillus fumigatus [8]; [20]
  IC50: 0.9 mg/L (≈ 1.43 µM)
Candida albicans [9]
  IC50: Not Active
  MFC: inactive
  MIC: inactive
SK-OV-3
  IC50: 4.7 mg/L (≈ 7.46 µM)
KB
  IC50: 6.2 mg/L (≈ 9.84 µM)
SK-MEL
  IC50: 2.4 mg/L (≈ 3.81 µM)
Cryptococcus neoformans [16]
  Activity: Active
Plasmodium falciparum [11]
  IC50: 0.22 mg/L (≈ 0.349 µM)
Cryptococcus neoformans [10]
  IC50: 1.5 mg/L (≈ 2.38 µM)

## N=C(N)c1ccc(OCCCCCOc2ccc(C(=N)N)cc2)cc1 [PENTAMIDINE]
Leishmania donovani
  IC50: 0.5 mg/L (≈ 1.47 µM)
  IC90: 2 mg/L (≈ 5.87 µM)

## C[C@@H]1N[C@H](CCCCCCCCCCc2cc(CCCCCCCCCC[C@@H]3CC[C@@H](O)[C@H](C)N3)c3[n+](c2)CCC3)CC[C@H]1O.[Cl-] [PROSOPILOSIDINE DIHYDROCHLORIDE]
Staphylococcus aureus [1]
  IC50: 1.5 mg/L
  MIC: 2.5 mg/L
Leishmania donovani
  IC50: 2.8 mg/L
  IC90: 8 mg/L
Aspergillus fumigatus [12]
  Activity: Active
Candida albicans [13]
  Activity: Active
[4]
  Ratio IC50: >11.1
[14]
  Activity: Active
[5]
  Ratio IC50: >17.6
Staphylococcus aureus [15]
  Activity: Active
Vero [17]
  IC50: Non-toxic
[2]
  IC50: 3.5 mg/L
  MBC: inactive
  MIC: 10 mg/L
Aspergillus fumigatus [8]
  IC50: Not Active
  MFC: inactive
  MIC: inactive
Candida albicans [9]
  MFC: inactive
Candida albicans [9]; Candida albicans, ATCC 90028
  MIC: 20 mg/L
Candida albicans [9]; [21]
  IC50: 15 mg/L
Cryptococcus neoformans [16]
  Activity: Active
Plasmodium falciparum [11]
  IC50: 0.43 mg/L
Cryptococcus neoformans [10]
  IC50: 1.5 mg/L
  MFC: 2.5 mg/L
  MIC: 2.5 mg/L

## C[C@@H]1N[C@H](CCCCCCCCCCC2=C[C@@H](CCCCCCCCCC[C@@H]3CC[C@@H](O)[C@H](C)N3)[C@@H]3CCCN3C2)CC[C@H]1O [PROSOPILOSINE]
LLC-PK1
  IC50: 1.9 mg/L (≈ 3.02 µM)
Staphylococcus aureus [1]
  IC50: 1.5 mg/L (≈ 2.38 µM)
Leishmania donovani
  IC50: 0.65 mg/L (≈ 1.03 µM)
[4]
  Ratio IC50: 47
[5]
  Ratio IC50: 24
Vero [6]
  IC50: 5.6 mg/L (≈ 8.89 µM)
Vero [3]; [18]
  IC50: 5.7 mg/L (≈ 9.05 µM)
Plasmodium falciparum [7]
  IC50: 0.23 mg/L (≈ 0.365 µM)
[2]
  IC50: 2 mg/L (≈ 3.17 µM)
  MBC: 20 mg/L (≈ 31.7 µM)
Aspergillus fumigatus [8]; [19]
  MFC: 0.63 mg/L (≈ 1 µM)
  MIC: 0.63 mg/L (≈ 1 µM)
Aspergillus fumigatus [8]; [20]
  IC50: 0.45 mg/L (≈ 0.714 µM)
Candida albicans [9]; [21]
  IC50: 15 mg/L (≈ 23.8 µM)
KB
  IC50: 6 mg/L (≈ 9.52 µM)
SK-MEL
  IC50: < 1.1 mg/L
Plasmodium falciparum [11]
  IC50: 0.12 mg/L (≈ 0.19 µM)
Cryptococcus neoformans [10]
  IC50: 0.8 mg/L (≈ 1.27 µM)
  MFC: 1.25 mg/L (≈ 1.98 µM)
